In paper PMC2702655 (Archives of biochemistry and biophysics, 2009):
“Also recorded” adds a separate entry of the source.

Tests used:
eNOS [1] = experiment: eNOS oxygenase activity, L-[3H]citrulline formation; assay type: biochemical, human; settings: 50 nM eNOS, 1 μM calmodulin, 0.5 mM Ca2+, 10 μM L-arginine, 37 °C, 5 min, varied peptide concentrations
In short: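 Steady-state reaction in 25 mM Tris pH 7.5, 100 mM NaCl, 0.1 mM EGTA, 0.1 mM EDTA, 100 μM β-NADPH, 100 μM H4B and 1 μCi L-[3H]arginine tracer. Read-out was L-[3H]citrulline formed. Activity was normalized as percent of the rate without peptide. Mean ± standard deviation of triplicate experiments.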

CaM mutant B1234Q = experiment: Gel mobility-shift assay of peptide binding to CaM mutant B1234Q; design: species or system human; settings: CaM:peptide ratio 1:10, 100 μM Ca2+
In short: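 Calmodulin mutant with Glu→Gln at all four Ca2+ sites ([…]), expressed in E. coli BL21(DE3) and purified by heat treatment at 70°C, ammonium sulfate fractionation and gel filtration. Test peptide and mutant were incubated at a 1:10 CaM:peptide ratio for 1 h in 20 mM Tris pH 7.5 with 100 μM Ca2+. Samples ran on 18% nondenaturing, non-reducing PAGE with 100 μM free Ca2+ in gel buffers, then Coomassie staining.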

CaM = experiment: Intrinsic tryptophan fluorescence of peptides with CaM; assay type: binding, human; settings: 100 μM Ca2+; 5 μM peptide + 5 μM CaM, 20 mM Tris pH 7.5, excitation 290 nm
In short: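 Test peptides carry tryptophan. Each peptide (5 μM) was measured with or without 5 μM E. coli-expressed wild-type CaM in 20 mM Tris pH 7.5 containing 100 μM Ca2+, with 1 mM EGTA in place of Ca2+ as the low-Ca2+ condition. Intrinsic fluorescence was excited at 290 nm and emission scanned from 300 to 450 nm, 2-nm slits. Intensity and emission peak position were compared.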

eNOS [2] = experiment: Cytochrome c reductase activity of eNOS; assay type: biochemical, human; settings: 10 μM peptide, with CaM
In short: (§1)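 Purified eNOS in Tris-HCl pH 7.5 with NaCl, 10% glycerol, NADPH and enzyme at 37 °C, with or without each peptide, and with or without CaM plus 100 μM CaCl2. Cytochrome c reduction used cytochrome c as electron acceptor. Ferricyanide reduction used the same mixture with ferricyanide in place of cytochrome c.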

eNOS [3] = experiment: Ferricyanide reduction by eNOS; assay type: biochemical, human; settings: 10 μM peptide, with CaM
In short: as §1

Row | Substance | Effect on eNOS oxygenase activity (L-citrulline formation), in words (eNOS [1]) | Binding to B1234Q (disappearance of free B1234Q band) (CaM mutant B1234Q) | also measured
1 | PKFPRVKNWEVGSITYDTLS [Peptide E0] | did not interfere with eNOS catalytic activity |  | 
2 | TKQA^1WRNA^5PRC^8IG^10RIQW^14SNL [Peptide M1] |  | able to bind B1234Q | Increase in tryptophan fluorescence intensity induced by CaM (CaM): 2 fold
3 | RRPKRREIPL^1KVLV^5KAV^8LFACML^14M [Peptide M2] |  | able to bind B1234Q; also recorded: binds B1234Q with the highest affinity | 
4 | YNSSPRPEQHKSY^1KIRF^5NSI^8SCSDPL^14 [Peptide E3] | weak inhibition on citrulline formation |  | Inhibition of cytochrome c reduction (eNOS [2]): no effect on electron transfer within reductase domain; Inhibition of ferricyanide reduction (eNOS [3]): no effect on electron transfer within reductase domain
5 | VTSRIRTQSF^1SLQERQL^8RGAVPW^14 [Peptide E5] | did not interfere with eNOS catalytic activity |  | 
